Results collected from several papers.
Compare with care: the assays were run in different laboratories.
Medium: plasma

| SMILES | host | route | dose | setting | Tmax [h] |
| --- | --- | --- | --- | --- | --- |
| O=C(COc1ccc(Cl)cc1)NC12CC(c3nnc([C@H]4C[C@@H](OC(F)(F)F)C4)o3)(C1)C2 | human | oral | 45 mg | single dose, fasted, healthy volunteers | 8.02 |
| COc1ccc2c(c1)CN(C(=O)CCN1CCC(Cc3ccccc3)CC1)CC[S@@+]2[O-] | male human | intravenous | 0.15 mg/kg | healthy volunteers | 0 |
| CC(=O)N(C)[C@H]1CCN(C(=O)c2cnc3c(c2)C[C@](C)(c2ccc(F)cc2)N3)C1 | male human | oral | 15 mg | multiple doses, once daily, steady state | 1.14 |
| CC(C)n1cc(C#N)c2cc(-n3cc(C(=O)O)cn3)ccc21 | human | oral | 200 mg | single dose, fasted, healthy volunteers | 4.01 |
| C[C@@H](Oc1ccc(S(C)(=O)=O)cc1C(=O)N1C[C@@H]2C[C@]2(c2cc(C(F)(F)F)on2)C1)C(F)(F)F | human | oral | 10 mg | single dose, fasted | 3.5 |
| N#Cc1cccc(-c2ccc3ncc(-c4cc(F)cc(F)c4)c(N4CCC(N)CC4)c3c2)c1O | male human | oral | 20 mg | single dose | 1.5 |
| OC[C@H]1O[C@@H](c2cc(Cc3ccc(C4CC4)cc3)c(Cl)c3c2CCO3)[C@H](O)[C@@H](O)[C@@H]1O | human | oral | 0.3 mg | single dose, fasted, healthy volunteers | 1.25 |
| COc1ccc(-c2c(Nc3ccccn3)[nH]c3c(C4=CCCCC4)c(-c4ccccc4)nn3c2=O)cc1 | human | oral | 200 mg twice daily | multiple doses, patients | 1 |
